High-throughput results (PubChem)
F508del corr – CFTR F508del correction in bronchial cells; activity (quench increase), % at 7.58 µM; CFBE cells, YFP halide quenching; stimulated with forskolin plus potentiator P3; % fluorescence drop versus neutral controls; AID 720511; 350,000 compounds, 0.36% hits;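 active means mean added fluorescence quench of at least 8% versus neutral control, with both replicates also reaching 8%; inconclusive means only one of the mean or replicate conditions met; inactive means mean below 8% and not both replicates reaching 8%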;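 further: cells transiently co-express mutant CFTR-F508del with the halide-sensitive YFP; corrector assay measuring rescue of mutant channel to the surface after 24 h compound exposure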
Env fusion inh – inhibitors of HIV Env-mediated cell fusion. HeLa-JRFL Env/CEM21 cell fusion, luciferase. inhibition, % at 12.3 µM. 360,000 compounds, 1.1% hits;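 active means mean replicate inhibition score of at least 50 and every replicate individually at or above 50; inconclusive means only one of the two criteria met; inactive means mean below 50 and not all replicates reaching 50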;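 further: 0% = plate neutral controls and 100% = maraviroc near 300 nM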
PAX8 reporter – inhibitors of PAX8 transcriptional activity in RMG-I cells. RMG-I TPO-luciferase reporter, SteadyGlo, 24 h. 360,000 compounds, 1.2% hits. inhibition, % at 12.6 µM;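 active means mean replicate inhibition at least 60% with every replicate also reaching 60%; inconclusive means only one of the two criteria is met; inactive means mean below 60% and not all replicates reaching 60%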;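 further: luciferase light reporting Pax8 driven TPO promoter activity; plate controls were median of neutral control wells for no effect and mitoxantrone controls for full effect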
FN deposition inh – fibronectin deposition inhibition. AH1F fibroblasts, Alexa488-fibronectin deposition fluorescence, overnight. inhibition, % at 12.6 µM. 350,000 compounds, 0.086% hits. AID 743247;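 active means mean inhibition across replicates of 30% or more, regardless of how many single replicates reach that level; inconclusive means mean under 30% yet at least half of replicates reach 30%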;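 further: positive control wells lacked labelled fibronectin entirely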
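Material: AH1F fibroblast monolayer depositing Alexa488-labelled fibronectin into matrix | Input: 10000 AH1F cells/well | Medium: DMEM plus 2% serum, read in PBS | Reagent: Alexa488-fibronectin, 24 nM final in well | Compound dosing: One dose per compound, pinned | Schedule: 1 h adhesion, overnight exposure | Measured by: Fluorescence at 485 nm excitation, 525 nm emission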
PGC1a acetyl inh – PGC1a acetylation modulation, inhibitor mode. U2OS PGC1a acetylation, AlphaScreen anti-acetyl-lysine; with virally co-expressed GCN5 acetyltransferase. inhibition, % at 15.6 µM. 350,000 compounds, 0.17% hits. AID 651687;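 active means every replicate shows inhibition of at least 40%; inconclusive means mean inhibition at least 40% but some replicate below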;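 further: 0% = neutral control wells and 100% = positive control wells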
EWS-Fli block – inhibitors of EWS/Fli oncoprotein transcriptional activity; A673 NR0B1-luciferase reporter, viability-normalised; inhibition, % at 12.6 µM; AID 651661; 350,000 compounds, 0.67% hits;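 active means mean inhibition of at least 50% after viability correction, with every replicate also passing that limit; inconclusive means mean reaches 50% but only one of two replicates passes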;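 further: firefly luciferase signal divided by Alamar Blue viability fluorescence both relative to DMSO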
Starred values were filed as active, the others as inactive; ? = inconclusive; . = no result given; ! = a repeat was not active; [ ] = another dose, or the depositor's remark. Hits are enriched below; roughly 2.3% of the tested compounds scored in any of these assays.

SMILES	F508del corr	Env fusion inh	PAX8 reporter	FN deposition inh	PGC1a acetyl inh	EWS-Fli block
COC/C=C/C1=CC2=CC(=O)C(C)(OC(=O)c3cnc4ccccc4n3)C(=O)C2=CN1c1ccccc1 (stereo not drawn)	4.1	8.2	66.8*	-0.5	.	9.2
CC(=O)N1CCc2cc(S(=O)(=O)N3CCOCC3)ccc21	.	2.1	-20.0	11.7	-4.2	.
C[C@@H]1CN([C@@H](C)CO)S(=O)(=O)c2ccc(-c3cccc(C#N)c3)cc2O[C@H]1CN(C)C(=O)Nc1cc(F)ccc1F	2.7	.	8.9	.	0.5	-4.7
C/C=C/c1ccc(OCCOCCNCc2ccccc2)c(OC)c1	-2.5	89.4*	-4.1	-2.1	.	9.8
CNC(=O)c1nnsc1S(=O)c1ccc(Cl)cc1 (stereo not drawn)	.	-1.8	55.9	.	-116.7	-11.1
CN(CCCNC(=O)c1cc2c(=O)[nH]c3ccccc3c2n1C)Cc1ccccc1	5.4	59.1*	-15.7	2.0	.	-4.7
C[C@@H](NC(=O)C[C@@H]1C=C[C@H](NC(=O)Nc2ccc3c(c2)OCO3)[C@@H](CO)O1)c1ccccc1	-0.4	-9.4[16.7 µM]	4.0	-3.6	-6.0	-7.3
C/C=C/c1ccc([C@@H]2[C@H](CO)N(Cc3cncnc3)C23CN(C(=O)CC)C3)cc1	1.2	.	.	.	5.7	4.6
O=C(N/N=C/c1cc(O)ccc1Br)c1cccnc1	5.3	7.6	72.4*	15.0	.	10.3
O=C(Nc1ccc(C(F)(F)F)cc1)Nc1ccc2c(c1)[C@@H]1C[C@H](CC(=O)N3CCc4ccccc4C3)O[C@@H](CO)[C@@H]1O2	0.6	40.3[16.7 µM]	-7.0	-8.5	-10.4	11.7
C[C@@H]1CN([C@H](C)CO)C(=O)c2cc(-c3ccccc3F)cnc2O[C@@H]1CN(C)Cc1ccccc1F	0.4	15.2[16.7 µM]	-16.8	-12.9	9.7	1.9
CC(C)(C)c1ccc(OCCC(=O)Nc2cccc(S(=O)(=O)N3CCOCC3)c2)cc1	3.4	74.8*	16.3	.	-7.7	17.9
CN1[C@@H]2c3ccc(-c4ccc(F)cc4)c(=O)n3C[C@@H]2[C@@H](CO)[C@@H]1C(=O)Nc1ccccc1	.	5.8[16.7 µM]	.	.	.	-4.6
O=C(C[C@@H]1C[C@H]2c3cc(NC(=O)C4CCOCC4)ccc3O[C@H]2[C@H](CO)O1)NCc1ccc(Oc2ccccc2)cc1	-2.8	-92.5[16.7 µM]	89.9*	.	-8.2	16.7
COc1cc(/C=N/NC(=O)c2cccc([N+](=O)[O-])c2)ccc1OCc1ccccc1	-2.3	.	.	.	-15.2	-73.1
CC(=O)Cn1ncc(Br)c(Br)c1=O	-7.2	-271.2	83.7*	5.1	.	30.5
CN1[C@@H]2c3ccc(-c4ccccc4)c(=O)n3C[C@@H]2[C@@H](CO)[C@@H]1C(=O)N1CCc2ccccc2C1	.	-45.8[16.7 µM]	68.2*	.	.	4.7
COc1cccc(CNC(=O)C[C@H]2CC[C@@H](NS(=O)(=O)c3ccccc3OC)[C@@H](CO)O2)c1	-0.8	25.2[16.7 µM]	-7.5	.	6.1	-0.3
CCOc1ccccc1NC(=O)CC1SC(=N)N(c2ccccc2)C1=O (stereo not drawn)	14.9*	7.1	-11.9	-18.8	.	8.7
Cc1noc(C)c1NC(=O)N(C)C[C@@H]1Oc2ccc(NC(=O)c3ccncc3)cc2C(=O)N([C@H](C)CO)C[C@@H]1C	0.3	.	.	.	0.9	0.5
O=C(N/N=C/c1c(O)ccc2ccccc12)c1cccnc1	.	12.6	70.4*	3.3	26.8	24.0
CC[C@]12c3[nH]c4ccccc4c3CCN1C(=O)C(CC(=O)NCC13CC4CC(CC(C4)C1)C3)C[C@@H]2C(=O)N1CCN(C(=O)C2CC2)CC1 (stereo partly drawn)	0.8	99.7*	31.5	4.6	.	4.5
O=C1[C@H]2[C@@H](C3CC3)N3C(=O)CN(Cc4ccccn4)C(=O)[C@@]3(Cc3ccccc3)[C@H]2C(=O)N1c1ccccc1	3.5	8.2	-15.1	-9.8	-15.2	-3.0
COc1cc(/C=C2\CC(C(C)(C)C)C/C(=C\c3cc(OC)c(OC)c(OC)c3)C2=O)cc(OC)c1OC (stereo not drawn)	-4.8	-111.7	8.3	6.7	?	82.3*
N#Cc1cccc(-c2ccc(C3[C@@H]4CN(Cc5ccccc5F)C[C@H]3N4)cc2)c1 (stereo partly drawn)	1.7	.	-13.9	4.0	47.6*!	-0.8
SMILES	F508del corr	Env fusion inh	PAX8 reporter	FN deposition inh	PGC1a acetyl inh	EWS-Fli block
COc1cc(C2=NOC(C(=O)NCc3ccc(F)cc3)C2)cc(OC)c1OC (stereo not drawn)	.	-2.5	.	-6.7	-6.4	.
C[C@@H]1CN([C@H](C)CO)S(=O)(=O)c2ccc(C#Cc3ccccn3)cc2O[C@@H]1CN(C)C(=O)C1CC1	-4.3	-4.5[16.7 µM]	.	-3.6	-7.3	4.1
C/C=C/c1cnc2c(c1)C(=O)N([C@H](C)CO)C[C@H](C)[C@H](CN(C)C(=O)Cc1ccccc1)O2	1.0	-2.3[16.7 µM]	.	.	2.0	-5.4
O=C(Cc1c(Cl)cccc1Cl)Nc1ccncc1Cl	0.3	61.2*	-4.1	.	.	16.2
CC(C)NC(=O)Nc1ccc2c(c1)C(=O)N([C@H](C)CO)C[C@@H](C)[C@H](CN(C)Cc1ccc(C(F)(F)F)cc1)OCCCC[C@@H](C)O2	-0.6	74.7*[16.7 µM]	1.9	4.4	-12.7	14.4
COc1ccc2c3c([nH]c2c1)[C@@H](CO)N(C(=O)Nc1ccccc1F)CC31CCN(C(=O)c2ccccc2F)CC1	1.1	.	.	.	2.6	-1.5
C[C@@H]1CN([C@H](C)CO)C(=O)CCCn2nncc2CO[C@H]1CN(C)C(=O)Nc1ccc(-c2cccs2)cc1	0.4	.	70.1*	-3.2	-13.7	0.7
COc1ccccc1NS(=O)(=O)c1cc(-c2cnc(C3CC3)o2)ccc1C	8.3*	17.9	45.1	3.2	.	31.3
COc1ccc(S(=O)(=O)N2CC[C@@H]3[C@@H](CO)N(C)c4ccc(-c5ccc(F)cc5)cc4[C@@H]32)cc1	12.1*	.	65.9*	-44.6	4.4	42.1
CCN(CC)S(=O)(=O)c1ccc(N2CCOCC2)c(NC(=O)c2cccc3ccccc23)c1	.	-1.9	16.1	5.2	3.7	7.2
COc1ccc(S(=O)(=O)Nc2cccc3ccc(O)cc23)cc1	14.3*	19.9	-2.4	10.3	10.6	26.6
CCCOc1ccc(Br)cc1CSC(=N)N	4.7	61.7*	32.0	-6.0	.	28.6
Cc1cc(Br)cn2c(Cc3cccc(Cl)c3)c(-c3ccco3)nc12	-1.2	-0.3	6.8	-9.6	.	2.2
O=C(CC(F)(F)F)N1C[C@@H]2[C@H](c3ccccc31)[C@@H](CO)N2C(=O)CN1CCOCC1	0.0	.	-3.7	.	5.6	4.4
